# Reference: ChEMBL document CHEMBL1134615, “Structure-based design and synthesis of potent matrix metalloproteinase inhibitors derived from a 6H-1,3,4-thiadiazine scaffold” (J Med Chem, 2001)
# pKi: −log10 of the molar value.
# What was measured:
# Interstitial collagenase = target: T1, Interstitial collagenase (Homo sapiens, UniProt P03956); assay: In vitro inhibitory activity against full-length human matrix metalloprotease-1
# T1 sequence (P03956 whole entry): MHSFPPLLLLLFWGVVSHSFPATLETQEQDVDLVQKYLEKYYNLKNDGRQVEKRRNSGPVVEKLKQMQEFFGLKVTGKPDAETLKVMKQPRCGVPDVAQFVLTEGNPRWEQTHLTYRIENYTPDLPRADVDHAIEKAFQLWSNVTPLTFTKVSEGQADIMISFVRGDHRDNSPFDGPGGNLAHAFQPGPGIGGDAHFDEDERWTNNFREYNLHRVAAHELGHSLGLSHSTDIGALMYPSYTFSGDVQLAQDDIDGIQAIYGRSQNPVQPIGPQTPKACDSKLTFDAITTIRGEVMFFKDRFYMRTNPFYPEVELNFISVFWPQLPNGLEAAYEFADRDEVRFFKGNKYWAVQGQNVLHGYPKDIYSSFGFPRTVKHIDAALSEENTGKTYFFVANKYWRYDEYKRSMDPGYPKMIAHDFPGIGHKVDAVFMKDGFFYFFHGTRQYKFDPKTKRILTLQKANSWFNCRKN
# [1] = target: Macrophage metalloelastase (Homo sapiens, UniProt P39900); assay: In Vitro inhibitory activity against the catalytic domain of the matrix metalloprotease-12
# In short: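 Human MMP-12 catalytic domain, expressed in E. coli as inclusion bodies, renatured and affinity-purified. FRET assay in 50 mM HEPES/NaOH pH 7.0, 10 mM CaCl2, 0.02% PEG 8000, 2% DMSO, 25 °C. […] Inhibitor at 0.005-15 µM, 30 min preincubation, ex 330/em 405 nm, triplicate. Four-parameter logistic IC50, then Ki by the Horovitz-Levitski method.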
# Neutrophil collagenase = Neutrophil collagenase (Homo sapiens, UniProt P22894); assay: Inhibitory activity against matrix metalloprotease-8
# Collagenase 3 = Collagenase 3 (Homo sapiens, UniProt P45452); assay: In Vitro inhibitory activity against the catalytic domain of the matrix metalloprotease-13
# [2] = target: T2, Matrix metalloproteinase-14 (Homo sapiens, UniProt P50281); assay: Inhibition of matrix metalloprotease-14
# [3] = target: 72 kDa type IV collagenase (Homo sapiens, UniProt P08253)
# [4] = target: T2, Matrix metalloproteinase-14; assay: In vitro inhibitory activity against the ectodomain of the human matrix metalloprotease-14
# In short: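 Ectodomain of human MMP-14 (ΔTM) expressed in Pichia pastoris. […] Buffer 50 mM HEPES pH 7.0, 10 mM CaCl2, 0.02% PEG 8000, 2% DMSO, 25 °C. Inhibitor 0.005-15 µM, 30 min preincubation, ex 330/em 405 nm, triplicate. Ki from logistic-fit IC50 by the Horovitz-Levitski method.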
# [5] = target: Matrix metalloproteinase-9 (Homo sapiens, UniProt P14780); assay: In vitro inhibition of human matrix metalloprotease-9
# In short: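 Full-length PMNL pro-gelatinase from human plasma buffy coat, activated with trypsin for 10 min at 37 °C, then trypsin inactivated with TKI. […] Buffer 50 mM HEPES pH 7.0, 10 mM CaCl2, 0.02% PEG 8000, 2% DMSO, 25 °C. Inhibitor 0.005-15 µM, 30 min preincubation, triplicate. Ki from logistic IC50 by the Horovitz-Levitski method.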
# [6] = target: T2, Matrix metalloproteinase-14; assay: In vitro inhibitory activity against the catalytic domain of human matrix metalloprotease-14
# In short: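 E. coli-expressed human MMP-14 catalytic domain, activated by autocatalysis, at 0.3-5 nM. Assay buffer 50 mM HEPES pH 7.0, 10 mM CaCl2, 0.02% PEG 8000, 2% DMSO, 25 °C. […] Fluorescence ex 330/em 405 nm, triplicate. Ki derived from four-parameter logistic IC50 (Horovitz-Levitski).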
# Chain of Macrophage metalloelastase (P39900 whole entry, the tested form may be a part): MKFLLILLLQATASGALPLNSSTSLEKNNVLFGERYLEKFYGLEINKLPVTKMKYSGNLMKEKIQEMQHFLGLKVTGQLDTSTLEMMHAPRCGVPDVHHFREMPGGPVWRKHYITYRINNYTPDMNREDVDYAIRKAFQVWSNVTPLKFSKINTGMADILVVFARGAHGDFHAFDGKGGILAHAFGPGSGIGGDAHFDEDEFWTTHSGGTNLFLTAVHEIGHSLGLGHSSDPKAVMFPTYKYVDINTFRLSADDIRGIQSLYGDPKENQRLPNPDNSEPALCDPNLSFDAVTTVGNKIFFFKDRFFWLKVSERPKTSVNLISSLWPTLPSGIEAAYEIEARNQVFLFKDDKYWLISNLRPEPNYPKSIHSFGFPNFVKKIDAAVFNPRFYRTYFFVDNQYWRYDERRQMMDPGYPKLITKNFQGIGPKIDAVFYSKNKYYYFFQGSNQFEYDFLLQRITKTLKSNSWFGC
# Chain of 72 kDa type IV collagenase (P08253 whole entry, the tested form may be a part): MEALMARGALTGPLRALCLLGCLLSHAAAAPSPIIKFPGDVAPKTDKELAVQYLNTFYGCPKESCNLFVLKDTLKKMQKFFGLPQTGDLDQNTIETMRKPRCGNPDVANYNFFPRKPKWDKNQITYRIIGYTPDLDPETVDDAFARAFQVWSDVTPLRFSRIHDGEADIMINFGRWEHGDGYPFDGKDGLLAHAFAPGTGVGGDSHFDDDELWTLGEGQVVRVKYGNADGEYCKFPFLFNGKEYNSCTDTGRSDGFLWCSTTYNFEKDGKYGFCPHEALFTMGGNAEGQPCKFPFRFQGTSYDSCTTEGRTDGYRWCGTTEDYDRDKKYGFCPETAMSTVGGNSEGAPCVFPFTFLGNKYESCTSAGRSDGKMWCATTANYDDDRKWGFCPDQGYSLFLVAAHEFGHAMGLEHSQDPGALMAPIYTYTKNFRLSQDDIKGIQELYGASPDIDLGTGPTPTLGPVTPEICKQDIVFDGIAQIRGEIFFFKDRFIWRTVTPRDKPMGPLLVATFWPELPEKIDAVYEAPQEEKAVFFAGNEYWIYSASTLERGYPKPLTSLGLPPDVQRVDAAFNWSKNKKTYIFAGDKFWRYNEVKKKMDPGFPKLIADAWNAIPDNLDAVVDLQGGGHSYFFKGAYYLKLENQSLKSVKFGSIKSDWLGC
# Chain of Matrix metalloproteinase-9 (P14780 whole entry): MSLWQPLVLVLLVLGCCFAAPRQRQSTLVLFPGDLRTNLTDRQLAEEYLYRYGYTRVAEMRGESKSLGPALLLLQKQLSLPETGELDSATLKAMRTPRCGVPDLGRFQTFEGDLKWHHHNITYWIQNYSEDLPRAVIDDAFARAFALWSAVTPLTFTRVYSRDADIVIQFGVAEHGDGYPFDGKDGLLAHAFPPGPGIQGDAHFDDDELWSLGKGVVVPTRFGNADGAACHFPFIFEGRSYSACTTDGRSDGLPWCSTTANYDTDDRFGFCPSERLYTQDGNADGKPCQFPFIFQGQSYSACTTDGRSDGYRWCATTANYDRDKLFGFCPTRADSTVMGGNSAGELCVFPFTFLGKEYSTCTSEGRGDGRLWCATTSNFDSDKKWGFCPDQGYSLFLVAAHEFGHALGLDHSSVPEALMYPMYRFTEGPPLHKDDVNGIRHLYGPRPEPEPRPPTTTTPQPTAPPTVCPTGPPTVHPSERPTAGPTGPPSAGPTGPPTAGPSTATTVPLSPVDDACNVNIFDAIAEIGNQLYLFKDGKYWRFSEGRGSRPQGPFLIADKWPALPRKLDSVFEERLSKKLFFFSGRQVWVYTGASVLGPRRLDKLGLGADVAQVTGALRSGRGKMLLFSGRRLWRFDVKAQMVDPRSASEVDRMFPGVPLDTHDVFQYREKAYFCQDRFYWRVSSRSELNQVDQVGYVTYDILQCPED
# Chain of Neutrophil collagenase (P22894 whole entry, the tested form may be a part): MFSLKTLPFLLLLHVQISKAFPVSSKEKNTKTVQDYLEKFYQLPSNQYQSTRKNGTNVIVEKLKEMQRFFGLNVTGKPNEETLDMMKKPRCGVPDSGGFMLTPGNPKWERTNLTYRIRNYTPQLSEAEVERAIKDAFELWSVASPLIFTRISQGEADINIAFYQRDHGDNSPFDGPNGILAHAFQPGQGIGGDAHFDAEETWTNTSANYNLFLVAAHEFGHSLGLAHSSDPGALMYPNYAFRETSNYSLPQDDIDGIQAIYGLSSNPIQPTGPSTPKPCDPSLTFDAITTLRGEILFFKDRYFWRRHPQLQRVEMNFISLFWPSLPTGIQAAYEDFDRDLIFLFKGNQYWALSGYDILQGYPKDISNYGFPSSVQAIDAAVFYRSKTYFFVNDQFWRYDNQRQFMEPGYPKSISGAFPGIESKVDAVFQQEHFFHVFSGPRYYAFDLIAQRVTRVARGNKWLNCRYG
Structure (SMILES),pKi (Interstitial collagenase),pKi [1],pKi (Neutrophil collagenase),pKi (Collagenase 3),pKi [2],pKi [3],pKi [4],pKi [5],pKi [6]
C[C@@H](NS(=O)(=O)c1ccccc1)C(=O)NC1=NN=C(c2ccc(Br)cc2)CS1,6.38,6.47,6.68,6.89,6.70,6.82,6.74,7.40,–
COc1ccc(C2=NN=C(NC(=O)[C@H](C)NS(=O)(=O)c3ccccc3)SC2)cc1,6.24,6.47,6.74,5.88,–,–,–,6.49,6.23
C[C@@H](NS(=O)(=O)c1ccccc1)C(=O)NC1=NN=C(c2ccc(Cl)cc2)CS1,6.68,6.49,6.82,6.85,7.30,6.30,6.68,7.10,–
CC(C)[C@H](NS(=O)(=O)c1ccccc1)C(=O)NC1=NN=C(c2ccc(Cl)cc2)CS1,–,6.42,6.11,< 4.82,–,6.06,–,6.70,6.13
Cc1ccc(C2=NN=C(NC(=O)[C@H](C)NS(=O)(=O)c3ccccc3)SC2)cc1,–,6.96,6.52,6.21,–,6.39,–,6.80,6.42
C[C@H](NS(=O)(=O)Cc1ccccc1)C(=O)NC1=NN=C(c2ccc(Cl)cc2)CS1,6.44,6.32,6.70,6.92,–,7.05,6.74,7.40,6.72
C[C@H](NS(=O)(=O)c1ccccc1)C(=O)NC1=NN=C(c2ccc([N+](=O)[O-])cc2)CS1,6.59,6.55,6.77,6.59,–,6.52,–,6.89,6.54
C[C@@H](NS(=O)(=O)c1ccccc1)C(=O)NC1=NN=C(c2ccc(F)cc2)CS1,6.20,6.46,–,6.52,–,6.47,6.48,7.30,6.41
C[C@H](NS(=O)(=O)c1ccccc1)C(=O)NC1=NN=C(c2ccc(F)cc2)CS1,6.36,6.55,–,6.19,–,6.35,–,6.80,6.36
Cc1ccc(C2=NN=C(NC(=O)[C@@H](C)NS(=O)(=O)c3ccccc3)SC2)cc1,6.34,7.05,6.66,6.49,–,6.36,6.82,6.68,6.54
C[C@H](NS(=O)(=O)c1cccs1)C(=O)NC1=NN=C(c2ccc(Cl)cc2)CS1,–,6.44,7.22,5.42,–,6.26,–,6.10,6.60
C[C@H](NS(=O)(=O)c1ccccc1)C(=O)NC1=NN=C(c2ccc(C(F)(F)F)cc2)CS1,6.37,6.52,6.59,6.24,–,–,6.41,6.62,6.24
CC(C)[C@@H](NS(=O)(=O)c1ccccc1)C(=O)NC1=NN=C(c2ccc(Cl)cc2)CS1,6.26,6.46,5.36,< 4.82,–,6.07,6.48,< 4.82,6.23
C[C@H](NS(=O)(=O)c1ccccc1)C(=O)NC1=NN=C(c2ccc(C#N)cc2)CS1,6.41,6.43,6.66,6.60,6.62,6.62,6.40,7.10,–
C[C@@H](NS(=O)(=O)c1ccccc1)C(=O)NC1=NN=C(c2ccc(C#N)cc2)CS1,6.40,6.44,6.64,6.68,6.62,6.68,6.40,7.10,–
C[C@H](NS(=O)(=O)c1ccccc1)C(=O)NC1=NN=C(c2ccc(Cl)cc2)CS1,6.19,6.28,6.14,6.74,–,6.85,6.68,7.22,7.00
C[C@H](NS(=O)(=O)c1ccccc1)C(=O)NC1=NN=C(c2ccc(Cl)s2)CS1,6.35,6.62,6.74,6.33,–,5.73,6.70,6.77,6.49
C[C@H](NS(=O)(=O)c1ccccc1)C(=O)NC1=NN=C(C23CC4CC(CC(C4)C2)C3)CS1,–,6.39,< 4.82,< 4.82,–,< 4.82,–,< 4.82,5.51
C[C@H](NS(=O)(=O)c1ccccc1)C(=O)NC1=NN=C(c2ccc(Br)cc2)CS1,–,6.36,6.96,6.43,6.47,6.57,–,6.80,–
CC(C)(NS(=O)(=O)c1ccccc1)C(=O)NC1=NN=C(c2ccc(Cl)cc2)CS1,6.52,6.70,6.32,6.74,–,7.10,6.96,7.05,6.82
